High-throughput results from PubChem.
Myeloid diff MLP: promotes myeloid progenitor differentiation; calls only at 10 µM; ER-HoxA9 myeloid progenitors, lysozyme-GFP differentiation, flow cytometry; hit rate 1% among 360,000; AID 624256;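 active = normalized GFP-positive differentiation at or above the plate's own cutoff, the solvent-only control mean plus 3 SD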;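 note: cells exposed to compound for four days before flow analysis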
MC4R ag barr: agonists of human melanocortin 4 receptor (MC4R) beta-arrestin. hit rate 0.98% among 360,000. U2OS MC4R beta-arrestin complementation, luminescence; percent of melanotan II response, DMSO zero. activation, % at 8.9 µM;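 active = activation above a per-plate cutoff, the mean activation of sample wells on that plate plus 3 SD, cut at about 8% in these data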
Target sequence (P32245 whole entry, looked up): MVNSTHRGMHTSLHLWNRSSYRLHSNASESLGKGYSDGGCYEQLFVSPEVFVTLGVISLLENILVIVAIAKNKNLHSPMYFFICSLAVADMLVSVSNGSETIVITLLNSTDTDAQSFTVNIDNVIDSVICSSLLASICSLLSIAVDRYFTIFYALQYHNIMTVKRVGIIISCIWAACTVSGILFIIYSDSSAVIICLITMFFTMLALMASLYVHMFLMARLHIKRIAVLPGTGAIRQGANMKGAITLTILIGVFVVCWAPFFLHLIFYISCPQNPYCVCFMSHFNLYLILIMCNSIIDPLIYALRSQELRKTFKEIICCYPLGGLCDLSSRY
Granule exo inh: lytic granule exocytosis inhibition | hit rate 0.66% among 360,000 | AID 651702 | TALL-104 LAMP-1 surface exposure, flow cytometry; cells stimulated with thapsigargin and PMA | inhibition, % at 10 µM;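 active = inhibition above about 55%, limit read from the data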
EBI2 antag: antagonists of human EBI2 receptor. P32249. EBI2 beta-arrestin recruitment, luminescence, 7a,25-OHC stimulated. inhibition, % at 5 µM. hit rate 0.81% among 360,000. AID 651636; in the data active = inhibition above about 38%;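 note: enzyme fragment complementation signal reports receptor beta-arrestin coupling in cells; 0% = agonist plus DMSO wells and 100% = wells without agonist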
MC4R antagonist: antagonists of human melanocortin 4 receptor (MC4R); P32245; MC4R-expressing cells, MTII-stimulated cAMP, LANCE TR-FRET; inhibition, % at 6.5 µM; hit rate 0.48% among 360,000; AID 540295;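 active = inhibition above its plate's cutoff, the mean of tested wells on that plate plus 3 SD, cut at about 29% in these data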;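 note: 0% = Melanotan II alone and 100% = Melanotan II plus saturating MCL0020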
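System – human MC4R-expressing U2OS cells · Also added – Melanotan II · Dosing – one concentration, 6.5 µM nominal · Timing – 30-min compound, 1-h challenge, 1-h detection, room temperature · Measured by – Eu-cAMP/anti-cAMP TR-FRET, emission 671 nm · Replicates – singlicate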
MC4R barr ag: human MC4R beta-arrestin agonism confirmation | shares compounds with MC4R ag barr | U2OS MC4R beta-arrestin recruitment, luminescence; scaled DMSO 0%, Melanotan II 100% | activation, % at 8.9 µM | hit rate 31% among 2,400 | AID 602192;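 active = mean activation across replicates above the hit cutoff set in the earlier primary screen, cut at about 8% in these data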
MOR DOR agonist: activates mu-delta opioid heterodimer, MC4R agonist counter-screen; shares compounds with MC4R ag barr; U2OS PathHunter beta-arrestin, beta-gal luminescence; percent of deltorphin B response, DMSO zero; activation, % at 9.2 µM; hit rate 5.8% among 2,400; AID 602194;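 active = mean activation across replicates exceeds the hit threshold derived in the earlier primary screen, cut at about 18% in these data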;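 note: 100% = deltorphin B at 0.9 µM final and 0% = DMSO alone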
* = called active by the depositor. The list is not random: actives were taken first. Their share in the collection is about 3.7%.

COc1ccc(CNC(=O)N2CCN(c3cccc(Cl)c3)CC2)cc1OC was read as Myeloid diff MLP inactive, MC4R ag barr -2, Granule exo inh 10, EBI2 antag 0 and MC4R antagonist -7.
Screening NC(Cc1ccc(C(F)(F)F)cc1)c1csc(Nc2nccc(C(F)(F)F)n2)n1 (centres undefined) returned Myeloid diff MLP inactive, MC4R ag barr 15*, Granule exo inh 17, EBI2 antag -1, MC4R antagonist 4, MC4R barr ag 17* and MOR DOR agonist 7.
Cn1c(CNC(=O)c2ccc(Cl)c(Cl)c2)nnc1SCC(=O)Nc1sc2c(c1C#N)CCCC2 was read as Myeloid diff MLP inactive, MC4R ag barr 11*, Granule exo inh 0, EBI2 antag 3, MC4R antagonist 5, MC4R barr ag 11* and MOR DOR agonist 3.
Screening O=C(CCCN1C(=O)/C(=C\c2cccs2)SC1=S)Nc1ccc(O)cc1 returned Myeloid diff MLP inactive, MC4R ag barr 10*, Granule exo inh 22, EBI2 antag 10, MC4R antagonist 26, MC4R barr ag 16* and MOR DOR agonist 2.
CCC1(c2ccc(F)cc2)NC(=O)N(CC(=O)NC2CCCCCC2)C1=O (centres undefined) was read as Myeloid diff MLP inactive, MC4R ag barr -2, Granule exo inh -2, EBI2 antag -1 and MC4R antagonist 3.
CCOc1ccc(NC(=O)CC(c2ccccc2)c2ccc(F)cc2)cc1 (centres undefined) was read as Myeloid diff MLP inactive, MC4R ag barr 17*, Granule exo inh 5, EBI2 antag 25, MC4R antagonist 4, MC4R barr ag 0 and MOR DOR agonist 6.
CN(C(=O)c1cccc(NC(=O)c2ccccc2)c1)C1CCCCC1 was read as Myeloid diff MLP inactive, MC4R ag barr -5, Granule exo inh -6, EBI2 antag -15 and MC4R antagonist 6.
`O=C(c1cccs1)N1N=C(c2ccccc2)CC1c1ccccc1O` (centres undefined) gave Myeloid diff MLP inactive, MC4R ag barr 13*, Granule exo inh 1, EBI2 antag 3, MC4R antagonist -3, MC4R barr ag 8 and MOR DOR agonist 5.
`CCOC(=O)COc1ccc(S(=O)(=O)N2CCN(c3ccc(F)cc3)CC2)cc1` gave Myeloid diff MLP inactive, MC4R ag barr -1, Granule exo inh 1, EBI2 antag -5 and MC4R antagonist 8.
Screening Cc1ccc(C(=O)COC(=O)c2cc(=O)[nH]c3ccccc23)cc1 returned Myeloid diff MLP inactive, MC4R ag barr -2, Granule exo inh 1, EBI2 antag -17 and MC4R antagonist -8.
Cc1cc(NC(=O)CSc2c[nH]c3ccccc23)no1 was read as Myeloid diff MLP inactive, MC4R ag barr -3, Granule exo inh 4, EBI2 antag -3 and MC4R antagonist 12.
For COC(=O)[C@@]12C[C@@H](CC(=O)N3CCSCC3)C(=O)N(Cc3ccccc3)C1=CCC(C)(C)C2 the results were Myeloid diff MLP inactive, Granule exo inh 5 and EBI2 antag 10.
For COc1ccc(-c2n[nH]c(=S)n2/N=C/C=C/c2ccccc2OC)cc1 the results were Myeloid diff MLP inactive, MC4R ag barr 11*, Granule exo inh -2, EBI2 antag -2, MC4R antagonist -4, MC4R barr ag -1 and MOR DOR agonist 7.
For O=C(N/N=C/c1c[nH]c2ccccc12)C1CC1(c1ccccc1)c1ccccc1 (centres undefined) the results were Myeloid diff MLP inactive, MC4R ag barr 19*, Granule exo inh 8, EBI2 antag 3, MC4R antagonist 13, MC4R barr ag 16* and MOR DOR agonist 8.
Screening O=C1c2ccccc2C(=O)N1c1ccc(S(=O)(=O)N2CCCCC2)cc1 returned Myeloid diff MLP inactive, MC4R ag barr -1, Granule exo inh -7, EBI2 antag -2 and MC4R antagonist 9.
`O=C1CC(SC(=NCc2ccc3c(c2)OCO3)Nc2ccccc2)C(=O)N1c1ccccc1` (centres undefined) gave Myeloid diff MLP inactive, MC4R ag barr 21*, Granule exo inh -5, EBI2 antag 27, MC4R antagonist 5, MC4R barr ag 1 and MOR DOR agonist 9.
For CCCCOc1ccc(C(=O)Nc2ccc(SC(F)F)cc2)cc1OC the results were Myeloid diff MLP inactive, MC4R ag barr 9.9*, Granule exo inh 0, EBI2 antag 31, MC4R antagonist 8, MC4R barr ag 16* and MOR DOR agonist 7.
Screening OC(c1ccccc1)c1ncc(-c2ccc(C(F)(F)F)cc2)[nH]1 (centres undefined) returned Myeloid diff MLP inactive, MC4R ag barr -1, Granule exo inh -1, EBI2 antag 2 and MC4R antagonist -1.
For CN(C)c1nc(N(C)C)c2cnn(C)c2n1 the results were Myeloid diff MLP inactive, MC4R ag barr -2, Granule exo inh -4, EBI2 antag -11 and MC4R antagonist 2.
COCCn1c(SCC(=O)c2c(N)n(C3CC3)c(=O)[nH]c2=O)nnc1-c1cccc(C)c1 was read as Myeloid diff MLP inactive, MC4R ag barr -2, Granule exo inh 7, EBI2 antag -6 and MC4R antagonist 1.
Screening COc1ccccc1C(=O)N/C(=C\c1cn(S(=O)(=O)N(C)C)c2ccccc12)C(=O)N1CCN(C)CC1 returned Myeloid diff MLP inconclusive, MC4R ag barr 0, Granule exo inh 2, EBI2 antag 3 and MC4R antagonist 12.
Screening COc1ccc(-c2nc(C(N)=O)c3[nH]c(=O)n(-c4cccc(Cl)c4)c3n2)cc1OC returned MC4R ag barr 13*, Granule exo inh -2, EBI2 antag 9, MC4R antagonist -3, MC4R barr ag 11* and MOR DOR agonist 12.
For COCCn1c(=NC(=O)/C=C/c2cccs2)sc2cc(NC(C)=O)ccc21 the results were Myeloid diff MLP inactive, MC4R ag barr 10*, Granule exo inh -3, EBI2 antag 5, MC4R antagonist 9, MC4R barr ag 1 and MOR DOR agonist 7.
For S=c1[nH]nc(-c2cccs2)n1/N=C/c1cn(-c2ccccc2)nc1-c1cccs1 the results were Myeloid diff MLP inactive, MC4R ag barr 10*, Granule exo inh -3, EBI2 antag 6, MC4R antagonist 25, MC4R barr ag 1 and MOR DOR agonist 4.
For Cc1cccc(NC(=O)COC(=O)c2ccc3c(=O)n4c(nc3c2)CCC4)c1 the results were Myeloid diff MLP inactive, MC4R ag barr -1, Granule exo inh 0, EBI2 antag -1 and MC4R antagonist 17.
